Assay results: ChEMBL document CHEMBL1128497, “Synthesis and in vitro and in vivo antitumor activity of a series of trans platinum antitumor complexes” (J Med Chem, 1995)
Several values for one entry are separate records, joined by “and”; a condition that tells them apart may be missing. Equal values may be shown once.

How the values were obtained:
CH1 [1] = test: In vitro antitumor activity against CH1cisR cell line.; format: functional, cell-based, Homo sapiens
Outline: (§1)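 Human ovarian carcinoma monolayers were grown in DMEM with 10% FCS, insulin and hydrocortisone under 10% CO2. Cells were seeded at 5 × 10^3–1 × 10^4 per well and left to attach overnight. Drugs were freshly dissolved in 0.9% saline (1 mM or 500 μM stocks) and added to quadruplicate wells for 96 h. Cell mass was read by SRB staining. IC50 values are means of at least two experiments.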

41M [2] = test: In vitro antitumor activity against 41M cell line.; format: functional, cell-based, Homo sapiens; outline: as §1
SK-OV-3 = test: In vitro antitumor activity against SK-OV-3 cell line.; format: functional, cell-based, Homo sapiens; outline: as §1
[3] = In vivo antitumor activity by i.p. administration against murine ADJ/PC6 (sc) plasmacytoma.; format: ADME, organism-based; details: mouse, ip
41M [4] = test: In vitro antitumor activity against 41McisR cell line.; format: functional, cell-based, Homo sapiens; outline: as §1
Mus musculus = test: In Vivo Antitumor activity by ip administration against Murine ADJ/PC6 (sc) Plasmacytoma in mice; format: functional, organism-based; details: Plasma
Outline: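 ADJ/PC6 plasmacytoma (or its cisplatin-resistant subline) was implanted sc as 1 mm3 fragments. On day 20 mice received a single ip injection of drug as a sonicated suspension in arachis oil, at halving doses. Ten days later tumors were dissected and weighed against controls. […] Therapeutic index is MTD/ED90, alongside LD50.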

A2780 [5] = test: In vitro antitumor activity against A2780 cell line.; format: functional, cell-based, Homo sapiens; outline: as §1
CH1 [6] = test: In vitro antitumor activity against CH1 cell line.; format: functional, cell-based, Homo sapiens; outline: as §1
A2780 [7] = test: In vitro antitumor activity against A2780cisR cell line.; format: functional, cell-based, Homo sapiens; outline: as §1
CH1 [8] = test: Resistant factor, determined between IC50 of resistant line to that of CHcisR cell line; format: functional, cell-based; details: Homo sapiens; CH1cisR
Outline: (§2)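 Resistance factor is the IC50 in the cisplatin-resistant subline divided by the IC50 in its parent line. IC50s came from a 96 h SRB cytotoxicity assay run in quadruplicate wells.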

41M [9] = test: Resistant factor was determined between IC50 of cisplatin-resistant human tumor cell lines to that of […] cell line; format: functional, cell-based; outline: as §2
A2780 [10] = test: Resistant factor determined between IC50 of resistant line to that of parental A2780 cell line; format: functional, cell-based; details: Homo sapiens; outline: as §2

Substance	IC50 (CH1 [1])	IC50 (41M [2])	IC50 (SK-OV-3)	LD50 [3]	IC50 (41M [4])	ED90 (Mus musculus)	IC50 (A2780 [5])	IC50 (CH1 [6])	IC50 (A2780 [7])	RF (CH1 [8])	RF (41M [9])	RF (A2780 [10])
AMMONIO(DICHLORO)PLATINUM(CYCLOHEXYL)AMMONIUM [listing 1 of 2 here]	0.38 µM and 3.3 µM	0.26 µM and 1.7 µM	2.1 µM and 7.2 µM	17.5 mg/kg and 35 mg/kg	0.28 µM and 1.5 µM							
AMMONIO(DICHLORO)PLATINUM(CYCLOHEXYL)AMMONIUM [listing 2 of 2 here]						1.4 mg/kg						
AMMONIO(DICHLORO)[DI(METHYLCARBONYLOXY)]PLATINUM(CYCLOHEXYL)AMMONIUM [listing 1 of 2 here]	1.5 µM	1.3 µM	4.8 µM	35 mg/kg	1.2 µM		0.3 µM	1.1 µM	3 µM			
AMMONIO(DICHLORO)[DI(METHYLCARBONYLOXY)]PLATINUM(CYCLOHEXYL)AMMONIUM [listing 2 of 2 here]										1.4	0.9	10
TRANSPLATIN	68.5 µM	57 µM	255 µM	32 mg/kg	70 µM		32 µM	30 µM	260 µM			
Trans-Amminedichloro hexylamine platinium (II) [listing 1 of 2 here]	4.4 µM	4.5 µM	7.1 µM		4.1 µM		2.3 µM	4 µM	4.8 µM			
Trans-Amminedichloro hexylamine platinium (II) [listing 2 of 2 here]										1.1	0.9	2.1
Trans-Amminedichloro(cycloheptylamine)platinium (II) [listing 1 of 2 here]	4.7 µM	2.4 µM	10 µM		1.7 µM		1.3 µM	4.3 µM	4.6 µM			
Trans-Amminedichloro(cycloheptylamine)platinium (II) [listing 2 of 2 here]										1.1	0.7	3.4
Trans-Amminedichloro(diethylamine)platinium (II)	> 50 µM	> 50 µM	> 50 µM		> 50 µM		> 50 µM	> 50 µM	> 50 µM			
trans-(1-Aminoadamantane)Amminedichloro-platinium (II) [listing 1 of 2 here]	0.43 µM	0.49 µM	1.5 µM		1.2 µM		0.4 µM	0.21 µM	1.4 µM			
trans-(1-Aminoadamantane)Amminedichloro-platinium (II) [listing 2 of 2 here]										2	2.4	3.6
trans-Amminedibromo (cyclohexylamine)-platinium (II) [listing 1 of 2 here]	5 µM	4 µM	11.5 µM		3.2 µM		1.9 µM	4 µM	5.4 µM			
trans-Amminedibromo (cyclohexylamine)-platinium (II) [listing 2 of 2 here]										1.2	0.8	2.8
trans-Amminedichloro(N-methylcyclohexylamine)-platinium (II) [listing 1 of 2 here]	1.1 µM	0.78 µM	3.9 µM	71 mg/kg	0.48 µM		0.46 µM	0.38 µM	3.6 µM			
trans-Amminedichloro(N-methylcyclohexylamine)-platinium (II) [listing 2 of 2 here]										2.8	0.6	7.8
trans-Amminedichloro(quinuclidine)platinium (II)	> 50 µM	> 50 µM	> 50 µM		> 50 µM		26 µM	> 50 µM	> 50 µM			
trans-Amminetetrachloro(cyclohexylamine)-platinium (IV) [listing 1 of 2 here]	4.7 µM	3.1 µM	9.3 µM		4.1 µM		1.5 µM	3.9 µM	5.3 µM			
trans-Amminetetrachloro(cyclohexylamine)-platinium (IV) [listing 2 of 2 here]										1.2	1.3	3.4

Substance	IC50 (CH1 [1])	IC50 (41M [2])	IC50 (SK-OV-3)	LD50 [3]	IC50 (41M [4])	ED90 (Mus musculus)	IC50 (A2780 [5])	IC50 (CH1 [6])	IC50 (A2780 [7])	RF (CH1 [8])	RF (41M [9])	RF (A2780 [10])
trans-Amminetetrachloro(pyridine)-platinium (IV) [listing 1 of 2 here]	4.8 µM	5.3 µM	14.5 µM	> 100 mg/kg	4.1 µM		3.2 µM	4.7 µM	5.6 µM			
trans-Amminetetrachloro(pyridine)-platinium (IV) [listing 2 of 2 here]										1	0.8	1.7
trans-Amminetetrachloro(quinuclidine)-platinium (IV)	15.5 µM	16.5 µM	29 µM		16 µM		14 µM	15.5 µM	16 µM			
trans-a,f-Dichloro-b,d-bis(cyclohexylamine)-c,e-dihydroxo-platinium (IV)	0.6 µM	0.8 µM	2.5 µM		1.2 µM		0.8 µM	0.55 µM	3.2 µM			
trans-a-Ammine-b,d-dichloro-c,e-dihydrooxy-f-(Morphiline)-platinium (IV)	28.3 µM	26 µM	47 µM	82 mg/kg	54 µM		10.9 µM	17.3 µM	47 µM			
trans-a-Ammine-b,d-dichloro-c,e-dihydrooxy-f-(cyclopentylamine)-platinium (IV)	1.9 µM	1.1 µM	7 µM	15 mg/kg	1.3 µM		0.95 µM	1.1 µM	5.2 µM			
trans-a-Ammine-b,d-dichloro-c,e-dihydrooxy-f-(ethylamine)-platinium (IV) [listing 1 of 2 here]	14 µM	9.4 µM	45 µM		13.3 µM		4.5 µM	10.3 µM	26.5 µM			
trans-a-Ammine-b,d-dichloro-c,e-dihydrooxy-f-(ethylamine)-platinium (IV) [listing 2 of 2 here]										1.4	1.4	5.9
trans-a-Ammine-b,d-dichloro-c,e-dihydroxo-f-(1,1,3,3-tetramethyl butylamine)-platinium (IV)	0.55 µM	0.48 µM	1.8 µM	29 mg/kg	1 µM		0.4 µM	0.36 µM	2.2 µM			
trans-a-Ammine-b,d-dichloro-c,e-dihydroxo-f-(N-methylcyclohexylamine)-platinium (IV)	2.9 µM	2.3 µM	6.9 µM	29 mg/kg	1.6 µM		1.3 µM	1.3 µM	5 µM			
trans-a-Ammine-b,d-dichloro-c,e-dihydroxo-f-(exo-2-aminonorbornane)-platinium (IV)	1.7 µM	1.4 µM	4.4 µM	17.5 mg/kg	1.5 µM		0.25 µM	1.4 µM	3 µM			
trans-a-Ammine-b,d-dichloro-c,e-dihydroxo-f-(quinuclidine)-platinium (IV) [listing 1 of 2 here]	14.3 µM	14.4 µM	27 µM		9.5 µM		3.2 µM	10.2 µM	16 µM			
trans-a-Ammine-b,d-dichloro-c,e-dihydroxo-f-(quinuclidine)-platinium (IV) [listing 2 of 2 here]										1.4	0.7	5
trans-a-Ammine-b,d-dichloro-c,e-dihydroxy-f-(benzylamine)-platinium (IV)	1.9 µM	1.3 µM	8.2 µM	71 mg/kg	1.3 µM		1.1 µM	1.1 µM	4.2 µM			
trans-a-Ammine-b,d-dichloro-c,e-dihydroxy-f-(diethylamine)-platinium (IV) [listing 1 of 2 here]	4.5 µM	1.8 µM	12.1 µM		0.76 µM		1.9 µM	3.3 µM	11.6 µM			
trans-a-Ammine-b,d-dichloro-c,e-dihydroxy-f-(diethylamine)-platinium (IV) [listing 2 of 2 here]										1.4	0.4	6.2
trans-a-ammine-b,d-dichloro-f-(2-propylamine)-c,e-dihydroxoplatinium (IV)	5.5 µM and 4.9 µM	3.2 µM and 3.9 µM	9.2 µM and 30.5 µM	18 mg/kg and 35 mg/kg	4.6 µM and 9.2 µM		0.54 µM and 0.99 µM	2.4 µM and 1.4 µM	4.7 µM and 7.2 µM			
trans-a-ammine-b,d-dichloro-f-(cyclohexylamine)-c,e-bis-(ethylcarbamato)platinium (IV)	5.6 µM	6.2 µM	19 µM		4.3 µM		3.2 µM	4.6 µM	10.6 µM			
trans-a-ammine-b,d-dichloro-f-(cyclohexylamine)-c,e-dihydroxoplatinium (IV)	2.1 µM and 2 µM	1.3 µM and 3.5 µM	6 µM and 16.6 µM		1.4 µM and 3.2 µM		0.42 µM and 0.8 µM	1.1 µM and 0.57 µM	3 µM and 1.9 µM			
